Published values of several laboratories.
Each line is one published result; the experiments were not run side by side.
Target: Casein kinase I isoform delta (CSNK1D, Homo sapiens, UniProt P48730)

CC(C)(C)c1nc(-c2cccc(NS(=O)(=O)c3c(F)cccc3F)c2F)c(-c2ccnc(N)n2)s1
remaining activity (enzyme activity, inhibitor, radiometric; 1 µM): 81%

COc1cc2ncnc(Nc3ccc(Oc4ccccc4)cc3C)c2cc1OC
inhibition (enzyme activity, inhibitor; 1 µM): 0%

Nc1cnc(N2CCc3cc(S(=O)(=O)Nc4c(F)cc(Cl)cc4F)cc(N4CCCC4=O)c32)nc1
remaining binding (cell-free assay, competition with immobilised ligand; 1 µM): 98%

O=C1Nc2ccc(Cl)cc2C1=Cc1cc(Cl)c(O)c(Cl)c1
remaining signal (cell-free assay; 0.5 µM): 89.6%

Nc1c(C(=O)NCc2ccc(C(=O)NCCCC3CCCCC3)cc2)cnn1-c1ccccc1
remaining binding (cell-free assay, competition with immobilised ligand; 0.1 µM): 100%

O=C(CSc1nc2nccnc2c(=O)n1CCc1ccccc1)Nc1nccs1
inhibition (enzyme activity, inhibitor; 10 µM): 7%

CC/C(=N\NC(=O)NCc1cccc(O)c1)c1ccc(O)c(C)c1O
inhibition (enzyme activity, inhibitor; 0.1 µM): 3.7%

CCCS(=O)(=O)Nc1ccc(F)c(C(=O)c2c[nH]c3ncc(-c4ccc(Cl)cc4)cc23)c1F
inhibition (enzyme activity, inhibitor; 1 µM): < 10%

CS(=O)(=O)CCNCc1ccc(-c2ccc3ncnc(Nc4ccc(OCc5cccc(F)c5)c(Cl)c4)c3c2)o1
remaining signal (cell-free assay; 0.5 µM): 91.2%

Cc1nc(N2CC[C@@H](O)C2)ncc1-c1cc(C(F)(F)F)cc2[nH]ncc12
remaining binding (cell-free assay, competition with immobilised ligand; 1 µM): 95%

COc1cc(Cl)c(C(=O)N[C@@H](CN[C@H]2CC[C@@H](N)CC2)Cc2ccc(C#N)cc2)cc1-c1ccc(CN[C@H](C)c2ccc(C)cc2)o1
remaining activity (enzyme activity, inhibitor; 1 µM): 89%

C[C@@]1(Cc2ccc(C#N)cc2)C(=O)N(c2cc(Cl)cc(Cl)c2)c2ncc(C(=O)NC3(c4nc(C5CCC5)no4)CC3)n21
remaining binding (cell-free assay, competition with immobilised ligand; 1 µM): 100%

O=C(Nc1cnn(-c2csc(C(=O)NC3COC3)c2)c1)Nc1ccccc1Cl
remaining activity (enzyme activity, inhibitor; 5 µM): 101%

COc1cc2ncnc(Nc3ccc(F)c(Cl)c3)c2cc1OCCCN1CCOCC1
remaining signal (cell-free assay; 0.5 µM): 90.4%

CN(c1ccnc(CNc2nc(Nc3ccc4c(c3)CC(=O)N4)ncc2C(F)(F)F)n1)S(C)(=O)=O
remaining binding (cell-free assay, competition with immobilised ligand; 1 µM): 100%

CN1CC(Oc2cnc(C#N)cc2-c2ccn3nc(NC(=O)C4CC4)cc3c2)C1
inhibition (enzyme activity, inhibitor; 1 µM): -20%
